The nature of test [1]: Agonist activity at human H2R-C17Y-A271D Gsalphas mutant containing human H2 receptor E2 loop expressed in Sf9 cells by steady state GTPase activity assay. It counts as functional. The procedure, abridged:
(§1)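 Mutant H2R-Gsαs fusion proteins in Sf9 membranes were tested by steady-state GTPase hydrolysis: 1.0 mM MgCl2, 100 nM GTP, AppNHp/creatine phosphate regeneration, pH 7.4 Tris, 20 min at 25 °C with [γ-32P/33P]GTP, charcoal separation of Pi.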

The target of test [2] is T1, Histamine H2 receptor (Homo sapiens, UniProt P25021). The test is described as follows: Intrinsic agonist activity at human H2R-Gsalphas expressed in Sf9 cells by steady state GTPase activity assay relative to histamine. The format is functional. The procedure, abridged: (§2)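 Steady-state GTPase assay with Sf9 membranes (5–20 µg protein) expressing hH2R- or gpH2R-Gsαs, in 50 mM Tris-HCl pH 7.4. Mix: 1.0 mM MgCl2, 100 µM EDTA, 100 nM GTP, 100 µM AppNHp, 5 mM creatine phosphate, creatine kinase, 0.2% BSA, ligand 0.1 nM–10 µM. After 2 min at 25 °C, [γ-32P]GTP or [γ-33P]GTP was added and reacted 20 min at 25 °C. Charcoal stop; released Pi counted. Emax referenced to histamine (1.0). Two to six experiments, duplicate.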
T1 sequence (P25021 whole entry): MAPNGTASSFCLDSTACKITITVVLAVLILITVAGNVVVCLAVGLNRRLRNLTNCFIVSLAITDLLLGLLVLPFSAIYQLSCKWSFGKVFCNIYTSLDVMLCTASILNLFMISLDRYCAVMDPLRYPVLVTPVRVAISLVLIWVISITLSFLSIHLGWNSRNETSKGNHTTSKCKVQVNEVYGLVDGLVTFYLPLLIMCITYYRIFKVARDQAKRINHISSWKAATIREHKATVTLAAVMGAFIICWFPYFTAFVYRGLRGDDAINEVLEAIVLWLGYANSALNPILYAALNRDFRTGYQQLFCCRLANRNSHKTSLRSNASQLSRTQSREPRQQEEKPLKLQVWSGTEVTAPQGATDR

The target in test [3] is Histamine H2 receptor (Cavia porcellus) (UniProt P47747). Briefly: Intrinsic agonist activity at guinea pig H2R-Gsalphas expressed in Sf9 cells by steady state GTPase activity assay relative to histamine. The format is functional. The gist of the method:
as §2

The target is the same in test [4]. The test is described as follows: Intrinsic agonist activity at H2R in spontaneously beating guinea pig right atrium assessed as increase in heart rate relative to histamine. The format is functional, tissue-based. Particulars: Cardiac atrium. The gist of the method: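 Isolated spontaneously beating guinea pig right atrium. Ligand stocks (10 mM) and dilutions were made in fresh bath fluid. Tissue was washed for 30 min and equilibrated for 15 min. […] Emax is relative to maximal histamine heart-rate increase. Three to five experiments.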

A short description of test [5]: Agonist activity at guinea pig H2R hE2 loop Gsalphas mutant containing human H2 receptor E2 loop expressed in Sf9 cells by steady state GTPase activity assay. The format is functional. Particulars: Cavia porcellus. The gist of the method:
as §1

Test [6] concerns the target T1, Histamine H2 receptor. Briefly: Agonist activity at human H2R-Gsalphas expressed in Sf9 cells at 0.1 nM to 10 uM by steady state GTPase activity assay.
Test [7] has as its target T2, Histamine H4 receptor (Homo sapiens, UniProt Q9H3N8). The test is described as follows: Agonist activity at human H4R-RGS19 Galphai2 Gbeta1gamma2 expressed in Sf9 cells by steady state GTPase activity assay relative to histamine. It counts as functional. The gist of the method:
(§3)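 Sf9 membranes coexpressing hH4R-RGS19 with Gαi2 and Gβ1γ2 were assayed for GTP hydrolysis with 5.0 mM MgCl2 and 100 mM NaCl (final), 100 nM GTP, 50 mM Tris-HCl pH 7.4. Ligands spanned 0.1 nM–1 mM. Preincubation was 2 min, then 20 min at 25 °C with [γ-32P]GTP or [γ-33P]GTP. Charcoal quench; Pi counted. Sigmoidal nonlinear regression; efficacy relative to histamine.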

The target in test [8] is T2, Histamine H4 receptor. Briefly: Agonist activity at human H4R-RGS19 Galphai2 Gbeta1gamma2 expressed in Sf9 cells at 0.1 nM to 1 mM by steady state GTPase activity assay. The format is functional. The procedure, abridged: as §3
The target in another test is Histamine H3 receptor (Homo sapiens, UniProt Q9Y5N1). The test is described as follows: Agonist activity at human H3R-Galphai2-Gbeta1gamma2-RGS4 expressed in Sf9 cells 0.1 nM to 1 mM by steady state GTPase activity assay. The format is functional.
Sequence of Histamine H3 receptor (Q9Y5N1 whole entry): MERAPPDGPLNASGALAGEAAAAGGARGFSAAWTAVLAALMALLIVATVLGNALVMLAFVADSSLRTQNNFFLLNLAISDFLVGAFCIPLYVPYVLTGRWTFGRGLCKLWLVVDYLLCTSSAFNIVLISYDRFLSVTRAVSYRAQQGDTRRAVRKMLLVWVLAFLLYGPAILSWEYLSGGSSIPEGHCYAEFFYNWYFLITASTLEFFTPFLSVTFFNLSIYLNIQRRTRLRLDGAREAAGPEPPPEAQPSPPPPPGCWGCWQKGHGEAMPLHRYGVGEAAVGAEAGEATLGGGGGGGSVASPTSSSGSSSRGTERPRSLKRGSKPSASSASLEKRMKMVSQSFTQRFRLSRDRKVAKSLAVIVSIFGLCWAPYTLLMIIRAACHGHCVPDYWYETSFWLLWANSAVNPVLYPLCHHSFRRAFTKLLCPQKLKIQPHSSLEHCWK
Test [9] has as its target Histamine H2 receptor (Cavia porcellus) (UniProt P47747). The test is described as follows: Agonist activity at H2R in spontaneously beating guinea pig right atrium assessed as increase in heart rate in presence of 100 uM H2R antagonist cimetidine. The format is functional, tissue-based. As to conditions: Cardiac atrium.
Test [10] deals with T1, Histamine H2 receptor. The test is described as follows: Potency index, ratio of pEC50 for compound to pEC50 for histamine at human H2R-Gsalphas expressed in Sf9 cells at 0.1 nM to 10 uM by steady state GTPase activity assay. The procedure, abridged:
(§4)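 Sf9 membranes expressing human or guinea pig H2R-Gsαs fusion protein, 1.0 mM MgCl2, ATP, 100 nM GTP, AppNHp, creatine phosphate/kinase, BSA, Tris pH 7.4. Agonists 0.1 nM–10 μM, [γ-32P/33P]GTP hydrolysis 20 min at 25 °C, Pi counted. Curves fit by sigmoidal nonlinear regression. Potency given relative to histamine (set to 1.0). Two to six independent experiments in duplicate.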

The target of test [11] is Histamine H2 receptor (Cavia porcellus, UniProt P47747). Briefly: Agonist activity at guinea pig H2R-Gsalphas expressed in Sf9 cells at 0.1 nM to 10 uM by steady state GTPase activity assay. It counts as functional. The gist of the method: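 Steady-state GTPase assay with Sf9 membranes (5–20 µg protein) expressing hH2R- or gpH2R-Gsαs, in 50 mM Tris-HCl pH 7.4. Mix: 1.0 mM MgCl2, 100 µM EDTA, 100 nM GTP, 100 µM AppNHp, 5 mM creatine phosphate, creatine kinase, 0.2% BSA, ligand 0.1 nM–10 µM. After 2 min at 25 °C, [γ-32P]GTP or [γ-33P]GTP was added and reacted 20 min at 25 °C. Charcoal stop; released Pi counted. Two to six experiments, duplicate.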
Sequence of Histamine H2 receptor (Cavia porcellus, UniProt P47747) (P47747 whole entry): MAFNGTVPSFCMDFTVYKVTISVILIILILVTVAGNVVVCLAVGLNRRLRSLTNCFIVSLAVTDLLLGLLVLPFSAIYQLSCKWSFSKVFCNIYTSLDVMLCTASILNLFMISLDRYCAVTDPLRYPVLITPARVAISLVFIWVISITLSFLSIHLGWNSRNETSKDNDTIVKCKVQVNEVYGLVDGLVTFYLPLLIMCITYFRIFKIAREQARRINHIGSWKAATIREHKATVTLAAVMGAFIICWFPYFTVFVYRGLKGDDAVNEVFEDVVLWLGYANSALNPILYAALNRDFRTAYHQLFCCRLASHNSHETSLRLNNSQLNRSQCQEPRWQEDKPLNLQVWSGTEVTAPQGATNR

The target of test [12] is Histamine H2 receptor (Cavia porcellus) (UniProt P47747). The test is described as follows: Potency index, ratio of pEC50 for compound to pEC50 for histamine at guinea pig H2R-Gsalphas expressed in Sf9 cells at 0.1 nM to 10 uM by steady state GTPase activity assay. The gist of the method:
as §4

The nature of test [13]: Selectivity index, ratio of EC50 for human H2R-Gsalphas to EC50 for guinea pig H2R-Gsalphas by steady state GTPase activity assay.
The target in test [14] is Histamine H1 receptor (Homo sapiens) (UniProt P35367). Briefly: Antagonist activity at human H1R-RGS4 expressed in Sf9 cells by steady state GTPase activity assay. The format is functional. The gist of the method:
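Sf9 membranes (5–20 μg protein) co-expressing human H1R with RGS4. Reaction with 1.0 mM MgCl2, 100 μM ATP, 100 nM GTP, AppNHp, creatine phosphate/kinase, 0.2% BSA, 50 mM Tris-HCl pH 7.4. Histamine 100 nM with test ligand 10 nM–1 mM. [γ-32P/33P]GTP added, 20 min at 25 °C. Charcoal stop, released Pi counted. pKB from sigmoidal nonlinear fits.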

Active and inactive are the calls of the source. No cut-off for these calls is given here.

The values that follow come from ChEMBL document CHEMBL2163257 (J Med Chem, 2012).

Sequence of Histamine H2 receptor (Cavia porcellus) (P47747 whole entry): as above
T2 sequence (Q9H3N8 whole entry): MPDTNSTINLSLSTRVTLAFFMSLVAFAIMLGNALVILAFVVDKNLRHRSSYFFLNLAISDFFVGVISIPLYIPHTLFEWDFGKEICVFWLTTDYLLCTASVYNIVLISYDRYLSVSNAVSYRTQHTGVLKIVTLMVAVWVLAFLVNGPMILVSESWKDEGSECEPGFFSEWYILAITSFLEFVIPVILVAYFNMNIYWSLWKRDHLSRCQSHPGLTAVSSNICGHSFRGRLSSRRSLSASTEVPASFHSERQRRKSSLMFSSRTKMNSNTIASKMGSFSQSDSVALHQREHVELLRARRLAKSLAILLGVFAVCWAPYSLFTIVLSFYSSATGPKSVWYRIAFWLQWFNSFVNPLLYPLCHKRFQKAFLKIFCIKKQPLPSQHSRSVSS
Sequence of Histamine H1 receptor (Homo sapiens) (P35367 whole entry): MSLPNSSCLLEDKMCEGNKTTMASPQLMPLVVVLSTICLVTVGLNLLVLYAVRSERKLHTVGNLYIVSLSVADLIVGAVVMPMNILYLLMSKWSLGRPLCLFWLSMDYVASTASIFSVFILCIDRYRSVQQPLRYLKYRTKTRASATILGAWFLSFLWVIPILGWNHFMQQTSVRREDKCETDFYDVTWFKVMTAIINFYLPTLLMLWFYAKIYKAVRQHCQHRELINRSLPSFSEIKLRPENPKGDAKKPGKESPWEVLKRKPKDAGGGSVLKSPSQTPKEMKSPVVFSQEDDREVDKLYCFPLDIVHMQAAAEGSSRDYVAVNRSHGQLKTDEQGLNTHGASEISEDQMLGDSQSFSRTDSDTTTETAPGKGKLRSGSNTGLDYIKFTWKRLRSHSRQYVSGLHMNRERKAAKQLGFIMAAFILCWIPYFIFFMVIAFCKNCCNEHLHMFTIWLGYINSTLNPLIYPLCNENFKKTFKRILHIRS

Turning to `Cc1nc(N)sc1CCCN/C(N)=N/C(=O)CCCCCCC(=O)/N=C(\N)NCCCc1sc(N)nc1C`, the result in test [1] and in [5] was Active. In addition, the figures for the Intrinsic activity (on Histamine H2 receptor [2]; in [3]; in test [4]) were 0.62, 0.81 and 0.64, respectively.

On to `Cc1nc(N)sc1CCCN/C(N)=N/C(=O)CCCCCCCCCCC(=O)/N=C(\N)NCCCc1sc(N)nc1C`, for which the results for the Intrinsic activity (on Histamine H2 receptor [2]; in test [3]; in test [4]) were 0.46, 0.66 and 0.46, respectively.

`N/C(=N\C(=O)CCCCCCCCCCCCCCCCCCCCC(=O)/N=C(\N)NCCCc1c[nH]cn1)NCCCc1c[nH]cn1` returned an Intrinsic activity in test [3] of 0.19.

As for `NC(=NCCCc1nnc[nH]1)NC(=O)CCCCCCCCC(=O)NC(N)=NCCCc1nnc[nH]1`, the EC50 on Histamine H2 receptor [6] is 151 nM.

Turning to `Cc1nc(N)sc1CCCN/C(N)=N/C(=O)CCCCCCCCC(=O)/N=C(\N)NCCCc1c[nH]cn1`, the Intrinsic activity worked out at 0.52 on Histamine H4 receptor [7], 0.76 on Histamine H2 receptor [2] and 1.01 in test [3]. In addition, the result in test [1] and in test [5] was Active. Moreover, the figures for the EC50 on Histamine H4 receptor [8] and at Histamine H3 receptor were 8.51 nM and 2.88 nM, respectively.

In the case of `N/C(=N\C(=O)CCCCC(=O)/N=C(\N)NCCCc1c[nH]cn1)NCCCc1c[nH]cn1`, the results for the Intrinsic activity (on Histamine H4 receptor [7]; at Histamine H2 receptor [2]; in test [3]) were 0.42, 0.68 and 1, respectively. The EC50 is 79.4 nM on Histamine H4 receptor [8] and over 10000 nM at Histamine H3 receptor.

Consider `N/C(=N\C(=O)CCCCCCCCCCCCCCC(=O)/N=C(\N)NCCCc1cnc(N)s1)NCCCc1cnc(N)s1`, for which the Intrinsic activity at Histamine H2 receptor [2] stood at 0.14; in test [3], 0.59.

For `Cc1nc(N)sc1CCCN/C(N)=N/C(=O)CCCCC(=O)/N=C(\N)NCCCc1sc(N)nc1C`, the Intrinsic activity on Histamine H2 receptor [2] turned out to be 0.68; in test [3] it was 0.9; in [4], 0.88. Moreover, the %max in [9] was 46%.

On to `N/C(=N\C(=O)CCCCCCC(=O)/N=C(\N)NCCCc1cnc(N)s1)NCCCc1cnc(N)s1`, for which the result in [1] and in test [5] was Active. For the same compound, the results for the Intrinsic activity (at Histamine H2 receptor [2]; in test [3]) were 0.79 and 1, respectively.

Take `N/C(=N\C(=O)CCCCCCCCCCCCCCC(=O)/N=C(\N)NCCCc1c[nH]cn1)NCCCc1c[nH]cn1`: the EC50 at Histamine H4 receptor [8] was 339 nM; on Histamine H3 receptor it was over 1000 nM. The results for the Intrinsic activity (at Histamine H2 receptor [2]; in test [3]) were 0.29 and 0.85, respectively.

For `Cc1nc(N)sc1CCCN/C(N)=N/C(=O)CCCCCCCCC(=O)/N=C(\N)NCCCc1sc(N)nc1C`, the result in [1] and in [5] was Active. Further, the results for the Intrinsic activity (at Histamine H2 receptor [2]; in test [3]; in test [4]) were 0.53, 0.79 and 0.62, respectively.

As to `Cc1nc(N)sc1CCCN/C(N)=N/C(=O)CCCCCCCCC(=O)/N=C(\N)NCCCc1cnc(N)s1`, the result in test [1] and in test [5] was Active. In addition, the Intrinsic activity worked out at 0.75 on Histamine H2 receptor [2] and 0.89 in test [3].

In [3], `N/C(=N\C(=O)CCCCCCCCCCCCCCCCCCCCC(=O)/N=C(\N)NCCCc1cnc(N)s1)NCCCc1cnc(N)s1` came in with an Intrinsic activity of 0.36.

Usually pKb stands for −log10 of the Kb, conventionally taken in molar units. A low value points to a high Kb. Turning to `N/C(=N\C(=O)CCCCCCC(=O)/N=C(\N)NCCCc1c[nH]cn1)NCCCc1c[nH]cn1`, the Intrinsic activity on Histamine H4 receptor [7] stood at 0.51; at Histamine H2 receptor [2] it was 0.77; in test [3], 1.18. Further, the EC50 is 41.7 nM on Histamine H4 receptor [8], 56.2 nM at Histamine H2 receptor [6], 3.24 nM on Histamine H2 receptor [11] (read-out: pEC50 (converted)) and 4.17 nM on Histamine H3 receptor. Also, the Ratio worked out at 22.4 at Histamine H2 receptor [10] and 372 in [12]. Moreover, the Ratio EC50 in [13] is 17.4. In test [14], this compound came in with a negative logarithm of the Kb (pKb) of 6.7.

In the case of `N/C(=N\C(=O)CCCCCCCCC(=O)/N=C(\N)NCCCc1c[nH]cn1)NCCCc1c[nH]cn1`, the Intrinsic activity on Histamine H4 receptor [7] was determined as 0.44; on Histamine H2 receptor [2] it was 0.81; in test [3] it was 0.98; in test [4], 0.91. Besides, the result in test [1] and in test [5] was Active. Moreover, the values for the EC50 on Histamine H4 receptor [8] and at Histamine H3 receptor were 8.51 nM and 1.78 nM, respectively.

As to `N/C(=N\C(=O)CCCCCCCCC(=O)/N=C(\N)NCCCc1cnc(N)s1)NCCCc1cnc(N)s1`, the outcome in test [1] and in [5] was Active. Also, the Intrinsic activity on Histamine H2 receptor [2] was determined as 0.75; in [3], 0.94.

Take `Cc1nc(N)sc1CCCN/C(N)=N/C(=O)CCCCCCCC(=O)/N=C(\N)NCCCc1sc(N)nc1C`: the Intrinsic activity at Histamine H2 receptor [2] stood at 0.48; in [3], 0.9; in test [4], 0.71.

Turning to `N/C(=N\C(=O)CCCCCCCCC(=O)/N=C(\N)NCCCc1ncn[nH]1)NCCCc1ncn[nH]1`, the Intrinsic activity at Histamine H2 receptor [2] was found to be 0.49; in [3] it was 0.95.

In the case of `N=C(NCCCc1cnc[nH]1)NC(=O)CCCCCCCCCCCCCCCCCCCCC(=O)NC(N)=NCCCc1cnc[nH]1`, the figures for the EC50 on Histamine H4 receptor [8] and on Histamine H3 receptor were over 1000 nM and 447 nM, respectively.

As for `Cc1nc(N)sc1CCCN/C(N)=N/C(=O)CCCCCCCCCCCCCCCCCCCCC(=O)/N=C(\N)NCCCc1sc(N)nc1C`, the Intrinsic activity in test [3] worked out at 0.58; in test [4], 0.62.

As to `Cc1nc(N)sc1CCN` [AMTHAMINE], the Intrinsic activity is 0.91 at Histamine H2 receptor [2], 1.04 in [3] and 0.95 in test [4].

For `Cc1nc(N)sc1CCCNC(=N)NC(=O)CCCCCCCCC(=O)NC(=N)NCCCc1sc(N)nc1C`, the EC50 at Histamine H2 receptor [11] (read-out: EC50) amounted to 0.39 nM.

For `Cc1nc(N)sc1CCCN/C(N)=N/C(=O)CCCCCCCCCCCCCCC(=O)/N=C(\N)NCCCc1sc(N)nc1C`, the result in test [1] and in [5] was Active. Besides, the Intrinsic activity on Histamine H2 receptor [2] turned out to be 0.12; in [3], 0.51; in test [4], 0.53.

Regarding `Cc1nc(N)sc1CCCN/C(N)=N/C(=O)CCc1ccccc1`, the Intrinsic activity on Histamine H2 receptor [2] was found to be 0.79; in test [3] it was 0.76.
